# Source: ChEMBL document CHEMBL4825703, “Investigation of 3-sulfamoyl coumarins against cancer-related IX and XII isoforms of human carbonic anhydrase as well as cancer cells leads to the discovery of 2-oxo-2H-benzo[h]chromene-3-sulfonamide - A new caspase-activating proapoptotic agent” (Eur J Med Chem, 2021)
# pIC50, pKi: −log10 of the molar value. Active and inactive are the calls of the source. The rule behind the calls is not given here.
# What was measured:
# [1] = system: U-87 MG; assay: Antiproliferative activity against human U-87 MG cells assessed as cell survival rate at 300 uM measured after 24 hrs under CoCl2-induced hypoxic condition by MTT assay relative to control; assay type: functional, U-87MG ATCC; settings: read-out: Survival
# Procedure, shortened: (§1)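 MTT end-point assay. MTT (5 mg/mL in PBS) added for 4 h, formazan dissolved in DMSO, absorbance read at 560 nm. Viability given as % of untreated control (100%); mean ± SEM of three experiments.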
# [2] = target: Carbonic anhydrase 9 (Homo sapiens, UniProt Q16790); assay: Inhibition of human carbonic anhydrase 9 assessed as inhibition constant incubated for 15 mins prior to testing by phenol red based stopped-flow CO2 hydration assay
# [3] = system: U-87 MG; assay: Antiproliferative activity against human U-87 MG cells assessed as cell growth inhibition at 30 to 100 uM measured after 24 hrs under CoCl2-induced hypoxic condition by MTT assay; assay type: functional, cell-based; settings: U-87MG ATCC, dose 30-100 µM
# [4] = Antiproliferative activity against human WI-26 AV4 cells assessed as reduction in cell viability measured after 48 hrs by MTT assay; settings: WI-26 AV4, 48 h
# [5] = system: A-431; assay: Induction of apoptosis in human A-431 cells assessed as early apoptotic cells at 10 uM incubated for 24 hrs by annexin-V/FITC and propidium iodide based staining based flow cytometry (Rvb= 6.10 %); assay type: functional
# [6] = system: A-431; assay: Induction of apoptosis in human A-431 cells assessed as late apoptotic cells at 10 uM incubated for 24 hrs by annexin-V/FITC and propidium iodide based staining based flow cytometry (Rvb= 3.06 %); assay type: functional
# [7] = system: A-431; assay: Antiproliferative activity against human A-431 cells assessed as cell survival rate at 300 uM measured after 24 hrs under CoCl2-induced hypoxic condition by MTT assay relative to control; assay type: functional; settings: read-out: Survival; procedure, shortened: as §1
# [8] = system: A-431; assay: Induction of apoptosis in human A-431 cells assessed as activation of caspase 3/7 measured after 24 hrs by CellEvent caspase 3/7 green detection reagent based assay; assay type: functional, cell-based
# Procedure, shortened: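 Subconfluent cells in 6-well plates exposed to compound (5–25) for 24 h at 37 °C, 5% CO₂. Cells washed in PBS and resuspended at 1 × 10^6/mL. CellEvent caspase-3/7 green reagent added at 4 final, incubated 30 min at 37 °C, then analysed by flow cytometry within 20 min.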
# [9] = system: A-431; assay: Induction of apoptosis in human A-431 cells assessed as dead cells at 20 uM incubated for 24 hrs by annexin-V/FITC and propidium iodide based staining based flow cytometry (Rvb= 0.14 %); assay type: functional
# [10] = system: A-431; assay: Induction of apoptosis in human A-431 cells assessed as early apoptotic cells at 15 uM incubated for 24 hrs by annexin-V/FITC and propidium iodide based staining based flow cytometry (Rvb= 6.10 %); assay type: functional
# [11] = system: A-431; assay: Induction of apoptosis in human A-431 cells assessed as viable cells at 20 uM incubated for 24 hrs by annexin-V/FITC and propidium iodide based staining based flow cytometry (Rvb= 90.70 %); assay type: functional; settings: read-out: Activity
# [12] = system: A-431; assay: Induction of apoptosis in human A-431 cells assessed as early apoptotic cells at 20 uM incubated for 24 hrs by annexin-V/FITC and propidium iodide based staining based flow cytometry (Rvb= 6.10 %); assay type: functional
# [13] = system: A-431; assay: Induction of apoptosis in human A-431 cells assessed as early apoptotic cells at 5 uM incubated for 24 hrs by annexin-V/FITC and propidium iodide based staining based flow cytometry (Rvb= 6.10 %); assay type: functional
# [14] = system: A-431; assay: Antiproliferative activity against human A-431 cells assessed as reduction in cell viability measured after 24 hrs by MTT assay; settings: A-431, 24 h
# [15] = Antiproliferative activity against human WI-26 AV4 cells assessed as reduction in cell viability measured after 72 hrs by MTT assay; settings: WI26VA4, 72 h
# [16] = system: A-431; assay: Induction of apoptosis in human A-431 cells assessed as early apoptotic cells at 25 uM incubated for 24 hrs by annexin-V/FITC and propidium iodide based staining based flow cytometry (Rvb= 6.10 %); assay type: functional
# [17] = system: A-431; assay: Induction of apoptosis in human A-431 cells assessed as dead cells at 5 uM incubated for 24 hrs by annexin-V/FITC and propidium iodide based staining based flow cytometry (Rvb= 0.14 %); assay type: functional
# [18] = system: A-431; assay: Induction of apoptosis in human A-431 cells assessed as viable cells at 10 uM incubated for 24 hrs by annexin-V/FITC and propidium iodide based staining based flow cytometry (Rvb= 90.70 %); assay type: functional; settings: read-out: Activity
# [19] = system: A-431; assay: Induction of apoptosis in human A-431 cells assessed as late apoptotic cells at 5 uM incubated for 24 hrs by annexin-V/FITC and propidium iodide based staining based flow cytometry (Rvb= 3.06 %); assay type: functional
# [20] = system: A-431; assay: Induction of apoptosis in human A-431 cells assessed as dead cells at 10 uM incubated for 24 hrs by annexin-V/FITC and propidium iodide based staining based flow cytometry (Rvb= 0.14 %); assay type: functional
# [21] = system: A-431; assay: Antiproliferative activity against human A-431 cells assessed as reduction in cell viability measured after 72 hrs by MTT assay; settings: A-431, 72 h
# [22] = system: A-431; assay: Induction of apoptosis in human A-431 cells assessed as late apoptotic cells at 25 uM incubated for 24 hrs by annexin-V/FITC and propidium iodide based staining based flow cytometry (Rvb= 3.06 %); assay type: functional
# [23] = Antiproliferative activity against human WI-26 AV4 cells assessed as reduction in cell viability measured after 24 hrs by MTT assay; settings: WI-26 AV4, 24 h
# [24] = system: A-431; assay: Induction of apoptosis in human A-431 cells assessed as late apoptotic cells at 15 uM incubated for 24 hrs by annexin-V/FITC and propidium iodide based staining based flow cytometry (Rvb= 3.06 %); assay type: functional
# [25] = system: A-431; assay: Induction of apoptosis in human A-431 cells assessed as dead cells at 15 uM incubated for 24 hrs by annexin-V/FITC and propidium iodide based staining based flow cytometry (Rvb= 0.14 %); assay type: functional
# [26] = system: A-431; assay: Antiproliferative activity against human A-431 cells assessed as reduction in cell viability measured after 48 hrs by MTT assay; settings: A-431, 48 h
# [27] = system: A-431; assay: Antiproliferative activity against human A-431 cells assessed as cell survival rate at 100 uM measured after 24 hrs under CoCl2-induced hypoxic condition by MTT assay relative to control; assay type: functional; settings: read-out: Survival; procedure, shortened: as §1
# [28] = system: hTERT-BJ; assay: Cytotoxicity against human TERT-Bj-5ta cells assessed as reduction in cell viability at measured after 24 hrs under CoCl2- induced hypoxic condition by MTT assay; assay type: cell-based
# [29] = system: A-431; assay: Induction of apoptosis in human A-431 cells assessed as dead cells at 25 uM incubated for 24 hrs by annexin-V/FITC and propidium iodide based staining based flow cytometry (Rvb= 0.14 %); assay type: functional
# [30] = system: A-431; assay: Induction of apoptosis in human A-431 cells assessed as viable cells at 5 uM incubated for 24 hrs by annexin-V/FITC and propidium iodide based staining based flow cytometry (Rvb= 90.70 %); assay type: functional; settings: read-out: Activity
# [31] = system: A-431; assay: Induction of apoptosis in human A-431 cells assessed as viable cells at 25 uM incubated for 24 hrs by annexin-V/FITC and propidium iodide based staining based flow cytometry (Rvb= 90.70 %); assay type: functional; settings: read-out: Activity
# [32] = system: A-431; assay: Induction of apoptosis in human A-431 cells assessed as viable cells at 15 uM incubated for 24 hrs by annexin-V/FITC and propidium iodide based staining based flow cytometry (Rvb= 90.70 %); assay type: functional; settings: read-out: Activity
# [33] = system: A-431; assay: Induction of apoptosis in human A-431 cells assessed as late apoptotic cells at 20 uM incubated for 24 hrs by annexin-V/FITC and propidium iodide based staining based flow cytometry (Rvb= 3.06 %); assay type: functional
# [34] = target: Carbonic anhydrase 2 (Homo sapiens, UniProt P00918); assay: Inhibition of human carbonic anhydrase 2 assessed as inhibition constant incubated for 15 mins prior to testing by phenol red based stopped-flow CO2 hydration assay
# [35] = system: hTERT-BJ; assay: Cytotoxicity against human TERT-Bj-5ta cells assessed as reduction in cell viability at 300 uM measured after 24 hrs under CoCl2- induced hypoxic condition by MTT assay relative to control; assay type: cell-based
# [36] = system: RT-4; assay: Antiproliferative activity against human RT-4 cells assessed as cell survival rate at 300 uM measured after 24 hrs under CoCl2-induced hypoxic condition by MTT assay relative to control; assay type: functional; settings: read-out: Survival; procedure, shortened: as §1
# [37] = system: RT-4; assay: Antiproliferative activity against human RT-4 cells assessed as cell survival rate at 100 uM measured after 24 hrs under CoCl2-induced hypoxic condition by MTT assay relative to control; assay type: functional; settings: read-out: Survival; procedure, shortened: as §1
structure (smiles),measurement,setting,value
NS(=O)(=O)c1cc2cccc(F)c2oc1=O,viability at 300 µM,[1],57.9%
same,pKi,[2],7.39
same,growth inhibition (GI),[3],inactive
COc1cccc2cc(S(N)(=O)=O)c(=O)oc12,pKi,[2],7.06
same,growth inhibition (GI),[3],inactive
NS(=O)(=O)c1cc2ccccc2oc1=O,pKi,[2],7.19
same,growth inhibition (GI),[3],inactive
NS(=O)(=O)c1cc2c(ccc3ccccc32)oc1=O,pIC50,[4],4.07
same,Activity,[5],9.25%
same,Activity,[6],1.99%
same,viability at 300 µM,[1],67.9%
same,viability at 300 µM,[7],23.4%
same,Activity,[8],Dose-Dependent Effect
same,Activity,[9],0.25%
same,Activity,[10],12.52%
same,viability at 20 µM,[11],81.2%
same,Activity,[12],15.93%
same,Activity,[13],3.89%
same,pIC50,[14],5.01
same,pIC50,[15],< 3.46
same,Activity,[16],18.56%
same,pKi,[2],5.20
same,Activity,[17],0.48%
same,viability at 10 µM,[18],88.4%
same,Activity,[19],2.79%
same,Activity,[20],0.34%
same,pIC50,[21],4.15
same,Activity,[22],2.31%
same,pIC50,[23],4.38
same,Activity,[24],1.7%
same,Activity,[25],0.24%
same,pIC50,[26],4.59
same,viability at 100 µM,[27],73%
same,Activity,[28],Non-Toxic
same,Activity,[29],0.41%
same,viability at 5 µM,[30],92.8%
same,viability at 25 µM,[31],78.7%
same,viability at 15 µM,[32],85.5%
same,growth inhibition (GI),[3],inactive
same,Activity,[33],2.65%
same,pKi,[34],< 4.00
NS(=O)(=O)c1cc2cc([N+](=O)[O-])ccc2oc1=O,pKi,[2],6.83
same,growth inhibition (GI),[3],inactive
Cc1cc(C)c2cc(S(N)(=O)=O)c(=O)oc2c1,pKi,[2],6.08
same,growth inhibition (GI),[3],inactive
Cc1ccc2oc(=O)c(S(N)(=O)=O)cc2c1,pKi,[2],7.32
same,growth inhibition (GI),[3],inactive
CCOc1cccc2cc(S(N)(=O)=O)c(=O)oc12,Activity,[35],55.97%
same,pKi,[2],7.29
same,growth inhibition (GI),[3],inactive
COc1ccc2cc(S(N)(=O)=O)c(=O)oc2c1,pKi,[2],7.39
same,growth inhibition (GI),[3],inactive
NS(=O)(=O)c1cc2cc(Cl)cc(Cl)c2oc1=O,pIC50,[4],5.02
same,viability at 300 µM,[1],54.1%
same,viability at 300 µM,[7],2.84%
same,pIC50,[14],4.57
same,pIC50,[15],4.84
same,pKi,[2],6.29
same,viability at 300 µM,[36],15.1%
same,pIC50,[21],4.45
same,pIC50,[23],4.13
same,pIC50,[26],4.69
same,viability at 100 µM,[37],43.5%
same,viability at 100 µM,[27],38.8%
same,Activity,[28],Non-Toxic
same,growth inhibition (GI),[3],inactive
NS(=O)(=O)c1cc2cc(Br)ccc2oc1=O,pIC50,[4],4.38
same,viability at 300 µM,[7],39.3%
same,pIC50,[14],4.42
same,pIC50,[15],4.67
same,pKi,[2],6.50
same,viability at 300 µM,[36],19.7%
same,pIC50,[21],4.31
same,pIC50,[23],4.12
same,pIC50,[26],4.61
same,Activity,[28],Non-Toxic
same,growth inhibition (GI),[3],inactive
NS(=O)(=O)c1cc2cc(Cl)ccc2oc1=O,pIC50,[4],4.35
same,viability at 300 µM,[7],36.5%
same,pIC50,[14],4.28
same,pIC50,[15],5.23
same,pKi,[2],6.75
same,viability at 300 µM,[36],19.7%
same,pIC50,[21],4.24
same,pIC50,[23],4.05
same,pIC50,[26],4.54
same,Activity,[28],Non-Toxic
same,growth inhibition (GI),[3],inactive
NS(=O)(=O)c1cc2cccc(O)c2oc1=O,Activity,[35],54.76%
same,viability at 300 µM,[1],67.7%
same,pKi,[2],7.01
same,viability at 300 µM,[36],19.7%
same,growth inhibition (GI),[3],inactive
COc1cccc2oc(=O)c(S(N)(=O)=O)cc12,pKi,[2],5.53
same,growth inhibition (GI),[3],inactive
NS(=O)(=O)c1cc2cc(O)ccc2oc1=O,Activity,[35],65.75%
same,pKi,[2],7.18
same,growth inhibition (GI),[3],inactive
NS(=O)(=O)c1cc2cc(F)ccc2oc1=O,pKi,[2],7.49
same,growth inhibition (GI),[3],inactive
COc1ccc2oc(=O)c(S(N)(=O)=O)cc2c1,Activity,[35],70.97%
same,pKi,[2],7.24
same,growth inhibition (GI),[3],inactive
